Test results published in ChEMBL document CHEMBL1137646, “Intracellular metabolism and persistence of the anti-human immunodeficiency virus activity of 2',3'-didehydro-3'-deoxy-4'-ethynylthymidine, a novel thymidine analog” (Antimicrob Agents Chemother, 2007).
Active and inactive are the calls of the source. The rule behind the calls is not given here.

Experiments:
CCRF-CEM [1] = experiment: Drug metabolism in human CEM cells assessed as radioactive zidovudine triphosphate accumulation at 2 uM after 2 hrs assessed per 10^6 cells; format: ADME, cell-based
Procedure, shortened: (§1)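 CEM cells (2 x 10^7/ml) in RPMI 1640 with 10% dialyzed FBS were incubated at 37°C with 2 µM [3H]analog (75 mCi/mmol) and harvested at 2, 4, 8, 12, 16 and 24 h. Cells were washed in ice-cold PBS with 20 µM dipyridamole and extracted with 15% TCA. Neutralized extracts were separated on a Partisil SAX column with an H2O to 300 mM potassium phosphate gradient and radiometric detection, reported as pmol/10^6 cells, mean ± SD of three experiments.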

CCRF-CEM [2] = experiment: Drug metabolism in human CEM cells assessed as radioactive stavudine triphosphate accumulation at 2 uM assessed per 10^6 cells; format: ADME, cell-based; details: TDE = time-dependent effect; procedure, shortened: as §1
CCRF-CEM [3] = experiment: Drug metabolism in human CEM cells assessed as radioactive zidovudine triphosphate accumulation at 2 uM assessed per 10^6 cells; format: ADME, cell-based; details: TDE = time-dependent effect; procedure, shortened: as §1
CCRF-CEM [4] = experiment: Drug metabolism in human CEM cells assessed as radioactive stavudine monophosphate accumulation at 2 uM assessed per 10^6 cells; format: ADME, cell-based; details: TDE = time-dependent effect; procedure, shortened: as §1
CCRF-CEM [5] = experiment: Drug metabolism in human CEM cells assessed as radioactive 2', 3'-didehydro-3'-deoxy-4'-ethynylthymidine triphosphate accumulation at 2 uM after 12 hrs assessed per 10^6 cells; format: ADME, cell-based; procedure, shortened: as §1
[6] = system: Human immunodeficiency virus 1; experiment: Antiviral activity against 0.1 MOI HIV1 3B infected in human TZM-b1 cells assessed as inhibition of viral replication at 0.22 uM after 24 hrs by luciferase assay; format: functional; details: Human immunodeficiency virus 1, 3B, TZM-b1, 24 h
Procedure, shortened: (§2)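 TZM-bl cells were plated at 0.5 x 10^4 per well in phenol red-free RPMI 1640 and allowed to adhere 15-18 h at 37°C. After a medium change, drug was added with quintuple wells per concentration, and cells were infected at the same time with HIV-1 IIIB at MOI 0.1. After 24 h, cells were lysed and luciferase was read minus the uninfected background. Values are percentage of mean luminescence in drug-free wells.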

CCRF-CEM [7] = experiment: Stability in human CEM cells assessed as intracellular radioactive triphosphate metabolite accumulation at 2 uM incubated for 24 hrs measured after 24 hrs of compound removal assessed per 10^6 cells; format: ADME, cell-based
Procedure, shortened: (§3)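 CEM cells were loaded with 2 µM [3H]analog (75 mCi/mmol) for 24 h, washed, and resuspended in drug-free medium. Intracellular metabolites were then measured by SAX-HPLC with radiometric detection at 0, 2, 4, 8, 12 and 24 h after removal. Values are pmol/10^6 cells, mean ± SD of three experiments.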

CCRF-CEM [8] = experiment: Drug metabolism in human CEM cells assessed as radioactive 2', 3'-didehydro-3'-deoxy-4'-ethynylthymidine triphosphate accumulation at 2 uM assessed per 10^6 cells; format: ADME, cell-based; details: TDE = time-dependent effect; procedure, shortened: as §1
[9] = system: Human immunodeficiency virus 1; experiment: Antiviral activity against 0.1 MOI HIV1 3B infected in human TZM-b1 cells assessed as inhibition of viral replication after 24 hrs by luciferase assay; format: functional, organism-based
Procedure, shortened: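 TZM-bl cells in phenol red-free RPMI 1640 were infected with HIV-1 IIIB (MOI 0.1) at the time of adding drug at various concentrations, and drug and virus stayed together for 24 h. Lysate luciferase was measured with uninfected background subtracted, in quintuple wells. Inhibition was the mean signal relative to drug-free infected cells.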

CCRF-CEM [10] = experiment: Drug metabolism in human CEM cells assessed as radioactive stavudine diphosphate accumulation at 2 uM assessed per 10^6 cells; format: ADME, cell-based; details: TDE = time-dependent effect; procedure, shortened: as §1
CCRF-CEM [11] = experiment: Drug metabolism in human CEM cells assessed as radioactive zidovudine diphosphate accumulation at 2 uM assessed per 10^6 cells; format: ADME, cell-based; details: TDE = time-dependent effect; procedure, shortened: as §1
CCRF-CEM [12] = experiment: Drug metabolism in human CEM cells assessed as radioactive 2', 3'-didehydro-3'-deoxy-4'-ethynylthymidine diphosphate accumulation at 2 uM after 12 hrs assessed per 10^6 cells; format: ADME, cell-based; procedure, shortened: as §1
CCRF-CEM [13] = experiment: Drug metabolism in human CEM cells assessed as radioactive zidovudine diphosphate accumulation at 2 uM after 2 hrs assessed per 10^6 cells; format: ADME, cell-based; procedure, shortened: as §1
[14] = system: Human immunodeficiency virus 1; experiment: Antiviral activity against 0.1 MOI HIV1 3B infected in human TZM-b1 cells assessed as inhibition of viral replication at 0.02 uM after 24 hrs by luciferase assay; format: functional; details: Human immunodeficiency virus 1, 3B, TZM-b1, 24 h; procedure, shortened: as §2
CCRF-CEM [15] = experiment: Drug metabolism in human CEM cells assessed as radioactive 2', 3'-didehydro-3'-deoxy-4'-ethynylthymidine monophosphate accumulation at 2 uM assessed per 10^6 cells; format: ADME, cell-based; details: TDE = time-dependent effect; procedure, shortened: as §1
CCRF-CEM [16] = experiment: Stability in human CEM cells assessed as intracellular radioactive phosphorylated metabolite accumulation at 2 uM incubated for 24 hrs measured after 8 hrs of compound removal assessed per 10^6 cells; format: ADME, cell-based; procedure, shortened: as §3
CCRF-CEM [17] = experiment: Drug metabolism in human CEM cells assessed as radioactive 2', 3'-didehydro-3'-deoxy-4'-ethynylthymidine monophosphate accumulation at 2 uM after 12 hrs assessed per 10^6 cells; format: ADME, cell-based; procedure, shortened: as §1
[18] = system: Human immunodeficiency virus 1; experiment: Antiviral activity against 0.1 MOI HIV1 3B infected in human TZM-b1 cells assessed as inhibition of viral replication at 0.13 uM after 24 hrs by luciferase assay; format: functional; details: Human immunodeficiency virus 1, 3B, TZM-b1, 24 h; procedure, shortened: as §2
CCRF-CEM [19] = experiment: Drug metabolism in human CEM cells assessed as radioactive zidovudine monophosphate accumulation at 2 uM after 2 hrs assessed per 10^6 cells; format: ADME, cell-based; procedure, shortened: as §1
CCRF-CEM [20] = experiment: Drug metabolism in human CEM cells assessed as radioactive 2', 3'-didehydro-3'-deoxy-4'-ethynylthymidine diphosphate accumulation at 2 uM assessed per 10^6 cells; format: ADME, cell-based; details: TDE = time-dependent effect; procedure, shortened: as §1
[21] = system: Human immunodeficiency virus 1; experiment: Antiviral activity against 0.1 MOI HIV1 3B in 24 hrs pretreated human TZM-b1 cells infected 24 hrs post drug removal assessed as inhibition of viral replication at 0.04 to 0.22 uM measured 24 hrs postinfection by luciferase assay; format: functional, organism-based
Procedure, shortened: (§4)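 TZM-bl cells were plated in phenol red-free RPMI 1640, allowed to adhere 15–18 h at 37°C, then exposed to a range of drug concentrations for 24 h. Medium was changed to remove extracellular drug, and cells were infected with HIV-1 IIIB (MOI 0.1) at 0, 24 or 48 h after removal. Luciferase was read 24 h post-infection with uninfected-cell background subtracted, in quintuple wells, and expressed relative to no-drug wells.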

CCRF-CEM [22] = experiment: Drug metabolism in human CEM cells assessed as radioactive zidovudine monophosphate accumulation at 2 uM assessed per 10^6 cells; format: ADME, cell-based; details: TDE = time-dependent effect; procedure, shortened: as §1
[23] = system: Human immunodeficiency virus 1; experiment: Antiviral activity against 0.1 MOI HIV1 3B in 24 hrs pretreated human TZM-b1 cells infected 48 hrs post drug removal assessed as inhibition of viral replication at 0.04 to 0.22 uM measured 24 hrs postinfection by luciferase assay; format: functional, organism-based; procedure, shortened: as §4
[24] = system: Human immunodeficiency virus 1; experiment: Antiviral activity against 0.1 MOI HIV1 3B infected in human TZM-b1 cells assessed as inhibition of viral replication at 0.18 uM after 24 hrs by luciferase assay; format: functional; details: Human immunodeficiency virus 1, 3B, TZM-b1, 24 h; procedure, shortened: as §2
[25] = substrate: Cc1cn([C@H]2C[C@H](N=[N+]=[N-])[C@@H](CO)O2)c(=O)[nH]c1=O; details: Homo sapiens; H9
[26] = substrate: Cc1cn([C@H]2C[C@H](N=[N+]=[N-])[C@@H](CO)O2)c(=O)[nH]c1=O; details: Homo sapiens; H9; remark: listed apart in the source

## Cc1cn([C@H]2C[C@H](N=[N+]=[N-])[C@@H](CO)O2)c(=O)[nH]c1=O [ZIDOVUDINE]
CCRF-CEM [1]
  Activity: 90 pmol
CCRF-CEM [2]
  Activity: tde
CCRF-CEM [3]
  Activity: tde
CCRF-CEM [4]
  Activity: tde
CCRF-CEM [5]
  Activity: 18 pmol
[6]
  inhibition at 0.22 µM: 50%
CCRF-CEM [7]
  Stability: 0.14 pmol
CCRF-CEM [8]
  Activity: tde
[9]
  inhibition: Dose-dependent effect
CCRF-CEM [10]
  Activity: tde
CCRF-CEM [11]
  Activity: tde
CCRF-CEM [12]
  Activity: 18 pmol
CCRF-CEM [13]
  Activity: 90 pmol
[14]
  inhibition at 0.02 µM: 50%
CCRF-CEM [15]
  Activity: tde
CCRF-CEM [16]
  Stability: 2.33 pmol
CCRF-CEM [17]
  Activity: 18 pmol
[18]
  inhibition at 0.13 µM: 50%
CCRF-CEM [19]
  Activity: 90 pmol
CCRF-CEM [20]
  Activity: tde
[21]
  inhibition: inactive
CCRF-CEM [22]
  Activity: tde
[23]
  inhibition: inactive
[24]
  inhibition at 0.18 µM: 50%

B1: Thymidine kinase, cytosolic (Homo sapiens), P04183 (protein)
chain: MSCINLPTVLPGSPSKTRGQIQVILGPMFSGKSTELMRRVRRFQIAQYKCLVIKYAKDTRYSSSFCTHDRNTMEALPACLLRDVAQEALGVAVIGIDEGQFFPDIVEFCEAMANAGKTVIVAALDGTFQRKPFGAILNLVPLAESVVKLTAVCMECFREAAYTKRLGTEKEVEVIGGADKYHSVCRLCYFKKASGQPAGPDNKENCPVPGKPGEAVAARKLFAPQQILQCSPAN
[25]
  Km: 2.9 µM
[26]
  Km: 3 µM
